Compound activity: PubChem BioAssay, several laboratories
VIM-2 inh = VIM-2 metallo-beta-lactamase inhibitors, primary screen, biochemical, epi-absorbance readout, Pseudomonas aeruginosa enzyme; AID 1527, 2009; inhibition, % at 5.6 µM; purified VIM-2, nitrocefin hydrolysis, epi-absorbance fluorescence; hit rate 0.89% among 290,000;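 active = inhibition above the mean of all tested compounds plus 3 SD, cutoff set per screening run, cut at about 7.5% in these data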;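 note: red hydrolysis product quenches plate fluorescence so inhibitors raise well fluorescence; 0% = enzyme with DMSO and 100% = DMSO without enzyme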
MEKK2wt PB1 HTS = modulators of MEK5 binding to wildtype MEKK2, primary screen, biochemical, multiplex bead flow cytometry, Alexa488-MEK5 | Alexa488-MEK5 binding to MEKK2 WT; actives lie on both sides | hit rate 1.1% among 290,000 | Mitogen-activated protein kinase kinase kinase 2 (Homo sapiens), Q9Y2U5 | AID 1531, 2009 | binding response (% of control), % at 10 µM; in the data active = binding response below about 67% or above about 130%
MEKK2 mut-MEK5 = MEK5 binding signal on mutant MEKK2 PB1, primary screen, biochemical, multiplex bead flow cytometry, Alexa488-MEK5; Alexa488-MEK5 binding to MEKK2 mutant; percent response, % at 10 µM; hit rate 0.35% among 290,000; in the data active = percent response above about 24%, passing the limit was not always enough
MEKK3 PB1 HTS = modulators of MEKK3-MEK5 PB1 binding, primary screen, biochemical, wildtype MEKK3, multiplex bead flow cytometry, Alexa488-MEK5 | Mitogen-activated protein kinase kinase kinase 3 (Homo sapiens), Q99759 | bead-based flow cytometry, Alexa488-MEK5 binding to MEKK3; actives lie on both sides; 0 = blocked by unlabeled MEK5, 100 = vehicle | binding response (% of control), % at 10 µM | hit rate 1.4% among 290,000 | AID 1529, 2009;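 active = binding response more than 3 SD above or below the average of its plate-row segment, actives on both sides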;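 note: Alexa488 bead fluorescence after subtracting the streptavidin-only scavenger bead signal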
Target sequence (Q99759 whole entry, looked up): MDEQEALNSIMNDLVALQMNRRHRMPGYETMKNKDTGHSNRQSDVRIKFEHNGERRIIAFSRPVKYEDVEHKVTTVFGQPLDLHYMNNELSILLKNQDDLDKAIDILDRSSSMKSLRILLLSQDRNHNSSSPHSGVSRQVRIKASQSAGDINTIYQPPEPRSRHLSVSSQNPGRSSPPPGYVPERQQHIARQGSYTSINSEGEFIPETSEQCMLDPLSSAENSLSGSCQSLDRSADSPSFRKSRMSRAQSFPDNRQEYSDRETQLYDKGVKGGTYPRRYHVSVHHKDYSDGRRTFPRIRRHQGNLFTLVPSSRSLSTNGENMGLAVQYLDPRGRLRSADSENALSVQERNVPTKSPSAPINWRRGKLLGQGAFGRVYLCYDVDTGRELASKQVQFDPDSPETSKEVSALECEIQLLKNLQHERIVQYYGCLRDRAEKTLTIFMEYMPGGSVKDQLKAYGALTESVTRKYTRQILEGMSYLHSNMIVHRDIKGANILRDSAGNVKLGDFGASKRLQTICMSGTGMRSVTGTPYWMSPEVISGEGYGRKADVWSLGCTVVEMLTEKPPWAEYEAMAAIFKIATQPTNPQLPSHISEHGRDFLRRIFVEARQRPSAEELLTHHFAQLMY
IMP-1 inh = IMP-1 metallo-beta-lactamase inhibitors, primary screen, biochemical, epi-absorbance readout, Pseudomonas aeruginosa enzyme | metallo-beta-lactamase IMP-1 (Pseudomonas aeruginosa) | purified IMP-1, nitrocefin hydrolysis, epi-absorbance fluorescence | inhibition, % at 5.6 µM | hit rate 0.45% among 290,000;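 active = inhibition above the mean plus 3 SD of all compounds in the same screening run, cut at about 4.5% in these data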;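 note: 0% = IMP-1 with DMSO and 100% = DMSO wells lacking enzyme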
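assay system = purified recombinant IMP-1 metallo-beta-lactamase enzyme | schedule = 15 min preincubation plus 25 min reaction at 25 °C | signal = Epi-absorbance fluorescence, 480 nm excitation, 530 nm emission | read-out basis = percent inhibition from optical density relative to buffer-blank wells | controls = IMP-1 with DMSO as 0%, enzyme-free DMSO as 100%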
MEKK2wt confirm = modulators of MEK5 binding to wildtype MEKK2, confirmation, biochemical, single concentration, multiplex bead flow cytometry; shares compounds with MEKK3 PB1 HTS; Alexa488-MEK5 binding to MEKK2 WT; actives lie on both sides; binding response (% of control), % at 10 µM; hit rate 2.4% among 5,900; in the data active = binding response below about 16% or above about 210%; inactive = in between
MEKK2mut confirm = mutant MEKK2 PB1-MEK5 binding signal retest – biochemical, single concentration, multiplex bead flow cytometry, confirmation. shares compounds with MEKK3 PB1 HTS. hit rate 2% among 5,900. Alexa488-MEK5 binding to MEKK2 mutant. percent response, % at 10 µM; in the data active = percent response mostly above about 71%, no sharp cut-off; inactive = mostly below about 38%;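 note: higher means compound restores mutant binding toward wildtype level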
MEKK3-MEK5 inh = MEKK3 wild-type PB1 binding to MEK5, inhibitors, confirmation, biochemical, bead multiplex flow cytometry, single concentration, wildtype. binding response (% of control), % at 10 µM. AID 1894, 2009. Alexa488-MEK5 binding to MEKK3; active compounds read low. hit rate 1.8% among 5,900. shares compounds with MEKK3 PB1 HTS;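 active = binding response below 72% of control, or above a set upper limit, though filed actives all read lower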;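 note: 100% = DMSO only wells and 0% = binding blocked by excess unlabeled MEK5; lower values mean stronger disruption of MEK5 binding to MEKK3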
* = called active by the depositor; [ ] = dose if it differs, or a comment. Hits are enriched below; roughly 3.4% of the tested compounds scored in any of these assays.

Results for O=C(NCc1ccc(F)cc1)C1CC(=O)N(CCc2ccccc2)C1 (configuration not stated) ?
VIM-2 inh: -1.7; MEKK2wt PB1 HTS: 3.0*[inhibitor]; MEKK2 mut-MEK5: -69.0; MEKK3 PB1 HTS: 2.0*[inhibitor]; IMP-1 inh: 1.3; MEKK2wt confirm: 106.0; MEKK2mut confirm: 5.0; MEKK3-MEK5 inh: 103.0

What do the screens show for `COCCNC(=O)/C(C#N)=C1\N=C(NC(=O)c2cccs2)c2ccccc21`?
VIM-2 inh: 1.4; MEKK2wt PB1 HTS: 101.0; MEKK2 mut-MEK5: 3.0; MEKK3 PB1 HTS: 102.0; IMP-1 inh: -0.4

What do the screens show for `COc1ccc(/C=N/NC(=O)CCn2nc(C)cc2C)cc1`?
VIM-2 inh: -3.6; MEKK2wt PB1 HTS: 112.0; MEKK2 mut-MEK5: 30.0; MEKK3 PB1 HTS: 133.0*; IMP-1 inh: -4.8; MEKK2wt confirm: 96.0; MEKK2mut confirm: -3.0; MEKK3-MEK5 inh: 98.0

What do the screens show for `COc1cc(NC(=O)CN(C)Cc2ccc(OC(F)F)cc2)c(C)cc1[N+](=O)[O-]`?
VIM-2 inh: -4.0; MEKK2wt PB1 HTS: 99.0; MEKK2 mut-MEK5: 4.0; MEKK3 PB1 HTS: 100.0; IMP-1 inh: -6.5

How did CC1=NNC(=O)C1Cc1ccccc1C (configuration not stated) do in these assays?
VIM-2 inh: 6.7; MEKK2wt PB1 HTS: 105.0; MEKK2 mut-MEK5: 5.0; MEKK3 PB1 HTS: 103.0; IMP-1 inh: -1.9

Results for CC(C)c1[nH]c(=O)c(C#N)c2c1CSC(C)(C)C2 ?
VIM-2 inh: -2.7; MEKK2wt PB1 HTS: 3.0*[inhibitor]; MEKK2 mut-MEK5: -14.0; MEKK3 PB1 HTS: 3.0*[inhibitor]; IMP-1 inh: -2.2; MEKK2wt confirm: 100.0; MEKK2mut confirm: -4.0; MEKK3-MEK5 inh: 98.0

How did COc1ccc2nc(N(CCN(C)C)C(=O)c3ccc(C(=O)c4ccccc4)cc3)sc2c1 do in these assays?
VIM-2 inh: -0.6; MEKK2wt PB1 HTS: 146.0*; MEKK2 mut-MEK5: 24.0*; MEKK3 PB1 HTS: 108.0; IMP-1 inh: -2.5; MEKK2wt confirm: 148.0; MEKK2mut confirm: 18.0; MEKK3-MEK5 inh: 102.0

Results for CCCCN(CC)CCNC(=O)c1cc2c(-c3ccc(Cl)cc3)nn(C)c2s1 ?
VIM-2 inh: -2.2; MEKK2wt PB1 HTS: 198.0*; MEKK2 mut-MEK5: 47.0*; MEKK3 PB1 HTS: 109.0; IMP-1 inh: -1.3; MEKK2wt confirm: 201.0; MEKK2mut confirm: 98.0*; MEKK3-MEK5 inh: 115.0

Results for CN(C)CC(CCC(CN(C)C)C(O)(c1ccccc1)c1ccccc1)C(O)(c1ccccc1)c1ccccc1 (configuration not stated) ?
VIM-2 inh: -4.9; MEKK2wt PB1 HTS: 149.0*; MEKK2 mut-MEK5: 21.0; MEKK3 PB1 HTS: 108.0; IMP-1 inh: -2.2; MEKK2wt confirm: 161.0; MEKK2mut confirm: 45.0; MEKK3-MEK5 inh: 117.0

How did CCCCc1cc(=O)oc2c3c(cc(OCC(=O)NCCCO)c12)OC(C)(C)CC3 do in these assays?
VIM-2 inh: -1.8; MEKK2wt PB1 HTS: 106.0; MEKK2 mut-MEK5: 5.0; MEKK3 PB1 HTS: 106.0; IMP-1 inh: -1.0

How did CCN(CC)CCCNc1oc(/C=C/c2ccccc2)nc1C#N do in these assays?
VIM-2 inh: -1.9; MEKK2wt PB1 HTS: 111.0; MEKK2 mut-MEK5: -2.0; MEKK3 PB1 HTS: 101.0; IMP-1 inh: 0.2
